Source: PubChem (several laboratories)
TRPC4 agonist – activators of mouse TRPC4 channel, primary screen, Fluo4 calcium, HEK293 TRPC4beta/mu-opioid cells | B-score at 10 µM | AID 2237, 2010 | 0.49% of 310,000 active | Fluo4 calcium fluorescence; stronger effect = higher value;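 active means B-score above 5 SD of library B-scores, and initial fluorescence ratio not above library mean plus 5 SD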;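 further: positive B-score marks a calcium rise read as TRPC4 activation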
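Technique: kinetic Fluo4 calcium fluorescence; Test system: TRPC4beta and mu-opioid receptor HEK293 stable cells; Measure: B-scored integrated calcium fluorescence ratio; Benchmarks: low control buffer alone, high control maximal DAMGO; Schedule: 45 min room-temperature Fluo4 loading, 110 s read.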
DNA FID counter – compounds displacing fluorescent DNA intercalator, primary screen, artefact control for HCV NS3 helicase inhibitor project, biochemical, FID fluorescence; DNA fluorescent intercalator displacement; inhibition, % at 7.9 µM; 0.17% of 290,000 active; in the data active means inhibition above about 37%;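 further: 0% = vehicle and 100% = reference compound; higher means more ethidium bromide displaced from hairpin DNA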
TRPC4 potent – positive allosteric modulators of TRPC4, primary screen, cell-based, mouse TRPC4beta, HEK293 mu-opioid, Fluo-4 calcium; 0.42% of 310,000 active; DAMGO EC20, Fluo-4 Ca2+ flux; stronger effect = higher value; B-score at 10 µM; Short transient receptor potential channel 4 (Mus musculus), Q9QUQ5;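 active means B-score of calcium response area above 5 SD of library B-scores, with initial fluorescence ratio within 5 SD of library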;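 further: B-score of integrated fluorescence ratio over time as area under calcium response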
TRPC6 activator – mouse TRPC6 channel activators, primary screen, cell-based, HEK293, membrane potential dye; B-score at 10 µM; Short transient receptor potential channel 6 (Mus musculus), Q61143; 0.13% of 310,000 active; HEK293-TRPC6 membrane potential dye fluorescence; stronger effect = higher value;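 active means B-score of the integrated fluorescence ratio above library mean plus 3 SD, and starting fluorescence ratio within library mean plus 5 SD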;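 further: higher score means more depolarization so channel activation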
TRPC4 inh – inhibitors of mouse TRPC4 channel, primary screen, Fluo4 calcium, HEK293 TRPC4beta/mu-opioid cells; Short transient receptor potential channel 4 (Mus musculus), Q9QUQ5; DAMGO-evoked Fluo4 calcium flux; stronger effect = lower value; B-score at 10 µM; 0.39% of 300,000 active; AID 2247, 2010;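 active means B-score over 3 SD under the library average, no early fluorescence shift, positive overall ratio signal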
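Material: HEK293 cells with stable TRPC4beta plus mu-opioid receptor expression / Probe or stimulus: DAMGO in two steps, submaximal then maximal / Compound: single concentration per test compound / Technique: kinetic Fluo4 fluorescence imaging of calcium influx / Read-out: per-well B score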
TRPC6 inh – mouse TRPC6 channel inhibitors, primary screen, cell-based, HEK293, membrane potential dye. Short transient receptor potential channel 6 (Mus musculus), Q61143. ACh-evoked depolarization; stronger effect = lower value. B-score at 10 µM. 1.1% of 310,000 active;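 active means B-score under library mean minus 3 SD, initial fluorescence not abnormally high, positive integrated signal ratio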;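 further: B-score derived from integrated fluorescence ratio over the kinetic read; more negative B-score means stronger inhibition of depolarization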
* marks the source's active call; other numbers are inactive results; i = inactive; . = no result shown. Compounds with a hit are over-represented: about 2.3% of the library has one in this group of screens.

SMILES	TRPC4 agonist	DNA FID counter	TRPC4 potent	TRPC6 activator	TRPC4 inh	TRPC6 inh
Cc1nn(-c2ccccc2)nc1CNC(=O)C1CC1	i	-2	i	i	i	i
CC(Oc1ccccc1)C(=O)Nc1ccc(C(N)=O)cc1 (configuration not stated)	i	-4	i	i	i	i
COc1ccc(C(=O)NNC(=O)CN2CCC(n3nnc4cc(C)ccc43)CC2)cc1	i	-14	16*	i	i	i
OCCNCc1cc(Br)ccc1OCc1ccccc1	i	24	i	i	i	i
Cc1ccc(-c2nn(-c3ccc(F)cc3)cc2C(=O)N(C)CC(=O)Nc2ccc(N3CCOCC3)cc2)cc1	i	.	i	i	i	i
COc1cccc(C(=O)NCC(=O)N/N=C/c2ccc(OC(=O)c3cccs3)c(OC)c2)c1	i	-16	i	i	i	i
CN(C)CCCNc1cc(C(C)(C)C)nc2c(-c3ccccc3)cnn12	i	48*	i	i	i	i
CC1(c2nnc(-c3cccc(Cl)c3)o2)CC(c2ccc(OC(F)(F)F)cc2)=NO1 (configuration not stated)	i	-22	i	i	i	i
CC1(C)Cc2c(sc(NC(=O)c3ccc(C(=O)c4ccccc4)cc3)c2C(N)=O)C(C)(C)N1	i	37*	i	i	i	i
COc1ccccc1CNCC(O)Cn1c2ccccc2c2ccccc21 (configuration not stated)	80*	23	i	i	i	i
CCn1c(N2CCN(C(=S)NCC(C)C)CC2)nc2ccccc21	105*	-14	i	i	i	i
NC(=S)Nc1cc2ccccc2c2ccccc12	i	1	14*	i	i	i
O=C(COc1ccc(Cl)cc1Cl)NNC(=S)NC(=O)c1ccco1	i	-5	i	i	i	i
Nc1nonc1C(=O)NCCN=Cc1ccccc1O	71*	3	i	i	i	i
CSc1nnc(Cc2sc(-c3ccccc3)nc2-c2ccccc2)o1	i	-23	20*	i	i	i
COCCNC(=O)/C(C#N)=C/c1ccccc1Br	i	-2	13*	i	i	i
O=C(C1CC(=O)N(C2CCCC2)C1)N1CCN(c2cccc(Cl)c2)CC1 (configuration not stated)	i	-11	i	i	i	i
NS(=O)(=O)c1cccc(NC(=S)NCc2ccc3c(c2)OCO3)c1	i	-8	i	i	i	i
CNC(=S)N1N=C(c2ccccc2)CC1c1ccc(OC)c(OC)c1 (configuration not stated)	i	-22	11*	i	i	i
O=C(NCCS(=O)(=O)N1CCC2(CC1)OCCO2)c1ccccc1	i	.	i	i	i	i
Cc1nc(Nc2ccccc2)sc1C(=O)c1ccc(F)cc1	i	-13	11*	i	i	i
CCOc1cc(/C=C2\C(=N)N3N=C(C)SC3=NC2=O)ccc1OCCOc1cccc(OC)c1	i	-29	i	i	i	i
COc1cc(CNC2CCCC2)cc(Cl)c1OCc1ccc(F)cc1	i	26	i	i	-7*	i
O=C(NC(=S)N1CCN(c2ccc([N+](=O)[O-])cc2Cl)CC1)c1ccco1	i	0	12*	i	i	i
COc1ccc(NC(=S)N2CCN(c3ccccn3)CC2)cc1	i	-4	i	i	i	i
SMILES	TRPC4 agonist	DNA FID counter	TRPC4 potent	TRPC6 activator	TRPC4 inh	TRPC6 inh
C#CCOCCOCCOCCNc1nc(N2CCN(C(=O)C(Cc3cc4ccccc4[nH]3)n3cc(C(N)C(C)CC)nn3)CC2)nc(N2CCN(C(=O)C(Cc3cc4ccccc4[nH]3)n3cc(C(N)C(C)CC)nn3)CC2)n1 (configuration not stated)	i	38*	i	i	i	i
COc1ccc(CC(=O)NCC(=O)N/N=C/c2sccc2C)cc1	i	-15	i	i	i	i
CCOc1cc(/C=C(\C#N)C(=O)Nc2cccc(C(=O)O)c2)cc(Br)c1OC(=O)c1ccc(OC)cc1	i	0	22*	i	i	i
Oc1ccc(-c2csc(-c3cccnc3)n2)cc1O	i	-10	i	i	i	i
CC(C)(CSc1ccccn1)NS(=O)(=O)c1ccc(Cl)cc1	i	-27	10*	i	i	i
CCN1CCN(c2ccc(NC(=O)CCc3c(C)nc4c(-c5ccccc5)c(C)nn4c3C)cc2)CC1	i	41*	i	i	i	i
c1ccc(CC2CCCNC2)cc1 (configuration not stated)	90*	-3	i	i	i	i
CNC(=O)C(=O)NCC1OCCCN1S(=O)(=O)c1ccc(F)cc1C (configuration not stated)	i	-5	i	i	i	i
CCCCN(CC)CCCNC(=O)Cn1nc(Cc2cccnc2)c2ccccc2c1=O	134*	2	i	i	i	i
CCN(CC)CCN1C(=O)C2C3c4ccccc4C(c4ccccc43)C2C1=O (configuration not stated)	i	.	i	i	i	i
CC(C)(CO)NCc1c(OCc2ccc(Cl)cc2)ccc2ccccc12	i	30	i	i	i	-6.7*
O=C(Nc1ccccc1)C1=C[C@H](c2ccc3c(c2)OCO3)C[C@H](OCc2ccc(CO)cc2)O1	i	-30	10*	i	i	i
CN(C)C(CNC(=O)C1CCN(S(=O)(=O)c2cccc(C(F)(F)F)c2)CC1)c1ccccc1 (configuration not stated)	48*	17	i	i	-8*	i
